# Measurements of several laboratories.
# Observed: metabolic stability
SMILES,system,setting,quantity,value
NCCCOCC(=O)N1CCC[C@H](C(=O)NCc2nc(-c3ccc(C4CC4)cc3)cs2)C1,"male Sprague-Dawley rat, liver microsomes",0.5 µM,microsomal CLint,15 µL/min/mg
N#Cc1ccc(C[C@H](NC(=O)c2cc3cc(F)ccc3[nH]2)C(=O)N2CCc3ccccc32)cc1,"rat, liver microsomes","10 µM, pH 7.4",microsomal CLint,9.1 µL/min/mg
C[C@]1(O)CCCN(c2nc(Nc3ccc(S(=O)(=O)N[C@H]4CC[C@H](CN5CCN(c6ccc(C7CCC(=O)NC7=O)cc6F)CC5)CC4)cc3F)ncc2C(F)(F)F)C1 (some centres unmarked),"rat, liver microsomes",1 µM,scaled CLint,< 21 mL/min/kg
Cc1[nH]c(C)c(S(=O)(=O)Nc2ccc(C(F)(F)F)c(Cl)c2)c1C(=O)N1CCC(F)(F)C1,"rat, liver microsomes",,microsomal CLint,87 µL/min/mg
CCONC(=O)N1CCC[C@H](C(=O)NCc2nc(-c3ccccc3)cs2)C1,"male Sprague-Dawley rat, liver microsomes",0.5 µM,microsomal CLint,31 µL/min/mg
Cc1ccc(C(C)(C)c2ccc(NC(=O)CN(C)c3ccccc3N3CCCC3=O)cc2)cc1,"rat, hepatocytes",,hepatocyte CLint,63 µL/min/10⁶ cells
COCC(=O)N1CCC[C@H](C(=O)NCc2nc(-c3ccc(-c4ccccn4)cc3)cs2)C1,"male Sprague-Dawley rat, liver microsomes",0.5 µM,microsomal CLint,104 µL/min/mg
C[C@]1(O)CCCN(c2nc(Nc3ccc(S(=O)(=O)N[C@@H]4CCN(CC5CCN(c6ccc(C7CCC(=O)NC7=O)cc6F)CC5)C[C@H]4F)cc3F)ncc2C(F)(F)F)C1 (some centres unmarked),"rat, liver microsomes",1 µM,scaled CLint,< 21 mL/min/kg
Cc1ccc(Oc2ccc(NC(=O)CNc3ccccc3N3CCCC3=O)cc2)cc1,"rat, hepatocytes",,hepatocyte CLint,58 µL/min/10⁶ cells
CNc1ccc(C(N)=O)cn1,"male Wistar rat, hepatocytes","1 µM, pH 7.4",hepatocyte CLint,2.9 µL/min/10⁶ cells
Cc1ccc(N(C)c2ccc(NC(=O)CN(C)c3cc(F)ccc3N3CCCC3=O)cc2)cc1,"rat, hepatocytes",,hepatocyte CLint,91 µL/min/10⁶ cells
N#Cc1ccc(-c2csc(CNC(=O)[C@H]3CCCN(C(=O)COC4CC4)C3)n2)cc1,"male Sprague-Dawley rat, liver microsomes",0.5 µM,microsomal CLint,100 µL/min/mg
Cc1ccc(Nc2cnnc3ccc(-c4ccc(N5CCN(C)CC5)cc4)cc23)cn1,"rat, hepatocytes",,hepatocyte CLint,15 µL/min/10⁶ cells
Cc1cc(S(=O)(=O)N[C@]2(C)C[C@@H](N3CCN(CC4CCN(c5ccc6c(c5F)n(C)c(=O)n6C5CCC(=O)NC5=O)CC4)CC3)C2)ccc1Nc1ncc(C(F)(F)F)c(N2CCC[C@](C)(O)C2)n1 (some centres unmarked),"rat, liver microsomes",1 µM,scaled CLint,< 21 mL/min/kg
N#Cc1ccc(C[C@@H](Nc2c(Nc3ccc(F)cc3)c(=O)c2=O)C(=O)N2CCc3ccccc32)cc1,"rat, liver microsomes","10 µM, pH 7.4",microsomal CLint,46.2 µL/min/mg
Cc1nnc(-c2ccc3ccn(CC(=O)Nc4ccccc4Cl)c3c2)o1,"rat, hepatocytes",,hepatocyte CLint,> 92 µL/min/10⁶ cells
CCOCC(=O)N1CCC[C@H](C(=O)NCc2nc(-c3ccc(C#N)nc3)cs2)C1,"male Sprague-Dawley rat, liver microsomes",0.5 µM,scaled CLint,19 mL/min/kg
Cc1ccc(N(c2ccc(NC(=O)CN(C)c3ccccc3N3CCCC3=O)cn2)C(C)C)cc1,"rat, hepatocytes",,hepatocyte CLint,86 µL/min/10⁶ cells
Cc1cc(S(=O)(=O)N[C@H]2CC[C@H](CN3CCN(c4ccc(C5CCC(=O)NC5=O)c(Cl)c4)CC3)CC2)ccc1Nc1ncc(C(F)(F)F)c(N2CCC[C@](C)(O)C2)n1 (some centres unmarked),"rat, liver microsomes",1 µM,scaled CLint,< 21 mL/min/kg
Cc1ccc(-c2csc(CNC(=O)[C@H]3CCCN(C(=O)COCCF)[C@H]3C)n2)cn1,"male Sprague-Dawley rat, liver microsomes",0.5 µM,microsomal CLint,31 µL/min/mg
CNS(=O)(=O)c1ccc(Nc2ncc(C(F)(F)F)c([C@H]3CC[C@@](C)(O)CC3)n2)c(C)c1,"rat, liver microsomes",1 µM,scaled CLint,< 21 mL/min/kg
NCCOCC(=O)N1CCC[C@H](C(=O)NCc2nc(-c3ccc(C(F)(F)F)cc3)cs2)C1,"male Sprague-Dawley rat, liver microsomes",0.5 µM,scaled CLint,< 5.6 mL/min/kg
Cc1ccc(Oc2ccc(NC(=O)CN(C)c3ccccc3N3CCCC3=O)cc2)cc1,"rat, hepatocytes",,hepatocyte CLint,> 92 µL/min/10⁶ cells
Cc1cc(S(=O)(=O)N[C@H]2C[C@H](CN3CCN(c4ccc(C5CCC(=O)NC5=O)c(Cl)c4)CC3)C2)ccc1Nc1ncc(C(F)(F)F)c(N2CCC[C@](C)(O)C2)n1 (some centres unmarked),"rat, liver microsomes",1 µM,scaled CLint,36 mL/min/kg
CN1CCN(c2ccc(-c3ccc4nncc(Nc5ccc(OC(F)(F)F)cc5)c4c3)cc2)CC1,"rat, hepatocytes",,hepatocyte CLint,14 µL/min/10⁶ cells
CCONC(=O)N1CCC[C@H](C(=O)NCc2nc(-c3ccc(C#N)cc3)cs2)C1,"male Sprague-Dawley rat, liver microsomes",0.5 µM,microsomal CLint,33 µL/min/mg
Cc1ccc(N(C)c2ccc(NC(=O)CN(C)c3cccnc3N3CCCC3=O)cc2)cc1,"rat, hepatocytes",,hepatocyte CLint,> 92 µL/min/10⁶ cells
N#Cc1ccc(C[C@H](NC(=O)c2cc3ccc(F)cc3[nH]2)C(=O)N2CCc3ccccc32)cc1,"rat, liver microsomes","10 µM, pH 7.4",microsomal CLint,6.6 µL/min/mg
Cc1cc(S(=O)(=O)N[C@H]2CC[C@H](CN3CCN(c4ccc(NC5CCC(=O)NC5=O)cc4F)CC3)CC2)ccc1Nc1ncc(C(F)(F)F)c(N2CCC[C@](C)(O)C2)n1 (some centres unmarked),"rat, liver microsomes",1 µM,scaled CLint,< 21 mL/min/kg
N#Cc1ccc(C[C@H](Nc2ncc(-c3ccc(F)cc3)o2)C(=O)N2CCc3ccccc32)cc1,"rat, liver microsomes","10 µM, pH 7.4",microsomal CLint,16.1 µL/min/mg
Cc1ccc(N(c2ccc(NC(=O)CN(C)c3ccccc3N3CCCC3=O)cc2)C(C)C)cc1,"rat, hepatocytes",,hepatocyte CLint,> 92 µL/min/10⁶ cells
C[C@H]1CN(CC2CCN(c3ccc(C4CCC(=O)NC4=O)cc3F)CC2)CC[C@H]1NS(=O)(=O)c1ccc(Nc2ncc(C(F)(F)F)c(N3CCC[C@](C)(O)C3)n2)c(F)c1 (some centres unmarked),"rat, liver microsomes",1 µM,scaled CLint,45 mL/min/kg
